This is an account of results in the array DNA melting data of Ke et al. (doi:10.1101/2024.01.08.574731).

A short description of data set [1]: folding enthalpy; higher = less favourable; fluorescence melt of hairpins on a sequencing array, two-state fit. As to conditions: sodium 0.088 M. In a few lines:
(§1)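 Hairpins were imaged by Cy3 fluorescence on a sequenced MiSeq flow cell with annealed Cy3 and quencher oligos, in 50 mM Na-HEPES pH 8.0, 25 mM NaCl, in 2.5 °C steps up to 60 °C. Bootstrapped two-state fits of normalised signals gave melting temperature and folding enthalpy. Four replicates were combined by inverse variance, and fitted temperatures were raised by 9.35 °C to match UV melts.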

The nature of data set [2]: melting temperature; fluorescence melt of hairpins on a sequencing array, two-state fit, raised by 9.35 °C to match UV melts. The settings on record: sodium 0.088 M. The method, boiled down: as §1

Consider GCGGCGATCCGC ((((....)))), for which the folding enthalpy in data set [1] was -16.7 kcal/mol. The Tm in data set [2] came to 54 °C.
On the same counts, the results for GCGGCGCCCCGC ((((....)))) are -16.4 kcal/mol and 52.7 °C.
For GCGGCGCCGAAAGGCCGC (((..(((....)))))), in data set [1], the folding enthalpy is -14.3 kcal/mol. Further, in data set [2], the Tm came to 67.2 °C.
On the same counts, the results for GCGGCGCGAAAGCACGGC ((.(.((....)).).)) are -20.5 kcal/mol and 56.4 °C.
For GCGGCGCGAAAGCCCGGC ((.(.((....)).).)), the folding enthalpy in data set [1] is -14.6 kcal/mol. For the same sequence, in data set [2], the Tm was determined as 59.8 °C.
The like results for GCGGCGCGAAAGCGAAGC ((..(((....)))..)) were, in that order, -29 kcal/mol and 68.1 °C.
The like results for GCGGCGCGAAAGCGAGGC ((..(((....)))..)) were, in that order, -24.8 kcal/mol and 63.9 °C.
On the same counts, the results for GCGGCGCGAAAGCGATGC ((..(((....)))..)) are -38.6 kcal/mol and 69.1 °C.
In the case of GCGGCGCGAAAGCGTTGC ((..(((....)))..)), the folding enthalpy in data set [1] was -21.2 kcal/mol. In addition, the Tm in data set [2] was determined as 66.5 °C.
In the case of GCGGCGCGAAAGCTCGGC ((.(.((....)).).)), the folding enthalpy in data set [1] was -17.4 kcal/mol. For the same sequence, the Tm in data set [2] came out at 44.4 °C.
On the same counts, the results for GCGGCGGCCCGC ((((....)))) are -13.8 kcal/mol and 58.5 °C.
On the same counts, the results for GCGGCTCCGAAAGGACGC (((..(((....)))))) are -41.2 kcal/mol and 54.7 °C.
On the same counts, the results for GCGGCTTTCCGC ((((....)))) are -25 kcal/mol and 56.6 °C.
As to GCGGGACGCCGC ((((....)))), in data set [1], the folding enthalpy is -13.9 kcal/mol. Further, in data set [2], the Tm is 66.2 °C.
The like results for GCGGGACTCCGC ((((....)))) were, in that order, -27.3 kcal/mol and 67.7 °C.
On the same counts, the results for GCGGGAGGAAACTCCCAC (.(((((....))))).) are -13.7 kcal/mol and 48.7 °C.
Regarding GCGGGAGGAAACTCTCGC (((.(((....))).))), the folding enthalpy in data set [1] was -37.2 kcal/mol. In addition, in data set [2], the Tm was 57.5 °C.
On the same counts, the results for GCGGGAGGCCGC ((((....)))) are -18.4 kcal/mol and 57.8 °C.
On the same counts, the results for GCGGGATCCCGC ((((....)))) are -41.9 kcal/mol and 59.3 °C.
On the same counts, the results for GCGGGCAGCCGC ((((....)))) are -16.4 kcal/mol and 63.5 °C.
Take GCGGGCATCCGC ((((....)))): in data set [1], the folding enthalpy was -24.5 kcal/mol. Besides, the Tm in data set [2] was determined as 67 °C.
The like results for GCGGGCGAAAGCCTCGC ((((((....))).))) were, in that order, -21.9 kcal/mol and 66.3 °C.
The like results for GCGGGCGGAAACACCCGC (((((.(....).))))) were, in that order, -44.2 kcal/mol and 60.5 °C.
On the same counts, the results for GCGGGCGGAAACGCCCAC (.(((((....))))).) are -8.92 kcal/mol and 57.2 °C.
With GCGGGCTTCCGC ((((....)))), the folding enthalpy in data set [1] is -21.2 kcal/mol. The Tm in data set [2] came out at 61 °C.
The like results for GCGGGGACCCGC ((((....)))) were, in that order, -26.3 kcal/mol and 68.3 °C.
In the case of GCGGGGCGAAAGCCTAGC ((..(((....)))..)), in data set [1], the folding enthalpy was -19.2 kcal/mol. Further, the Tm in data set [2] worked out at 64.2 °C.
Take GCGGGGCGAAAGCGGCGC (((..((....))..))): the folding enthalpy in data set [1] was -34.7 kcal/mol. In addition, the Tm in data set [2] worked out at 66.8 °C.
On the same counts, the results for GCGGGGCGAAAGCTCAGC ((.(.((....)).).)) are -23.7 kcal/mol and 60.1 °C.
On the same counts, the results for GCGGGGCGAAAGCTCGGC ((.(.((....)).).)) are -16.4 kcal/mol and 56.3 °C.
The like results for GCGGGGCGAAAGCTGCGC (((..((....))..))) were, in that order, -27.2 kcal/mol and 65.6 °C.
Take GCGGGGTCGAAAGACCGC (((..(((....)))))): the folding enthalpy in data set [1] is -12.8 kcal/mol. The Tm in data set [2] was determined as 57.7 °C.
For GCGGGTGCCCGC ((((....)))), the folding enthalpy in data set [1] is -30.3 kcal/mol. In data set [2], the Tm stood at 57.4 °C.
Regarding GCGGGTGGAAACGCTCGC (((.(.(....).).))), the folding enthalpy in data set [1] was -24.6 kcal/mol. The Tm in data set [2] was found to be 52.1 °C.
On the same counts, the results for GCGGGTGTCCGC ((((....)))) are -22.8 kcal/mol and 58.2 °C.
On the same counts, the results for GCGGGTTCGAAAGAACGC (((..(((....)))))) are -12.3 kcal/mol and 45.5 °C.
The like results for GCGGTAACCGC ((((...)))) were, in that order, -27.8 kcal/mol and 57.5 °C.
In the case of GCGGTAAGCCGC ((((....)))), the folding enthalpy in data set [1] was -23.3 kcal/mol. For the same sequence, the Tm in data set [2] was determined as 57.7 °C.
The like results for GCGGTACGAAAGTATCGC (((.(((....))).))) were, in that order, -56.1 kcal/mol and 64.7 °C.
